14-3-3 Bad inh: disrupts binding of bovine 14-3-3 zeta to phospho-Bad peptide; P63103; TR-FRET 14-3-3zeta/Dy647-pBad peptide displacement, 1 h; inhibition, % at 21.7 µM; hit rate 0.71% among 220,000; AID 781;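 active = inhibition above about 70%, limit read from the data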;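 also: 0% = full 14-3-3 plus peptide FRET controls and 100% = background without 14-3-3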
Target sequence (P63103 whole entry, looked up): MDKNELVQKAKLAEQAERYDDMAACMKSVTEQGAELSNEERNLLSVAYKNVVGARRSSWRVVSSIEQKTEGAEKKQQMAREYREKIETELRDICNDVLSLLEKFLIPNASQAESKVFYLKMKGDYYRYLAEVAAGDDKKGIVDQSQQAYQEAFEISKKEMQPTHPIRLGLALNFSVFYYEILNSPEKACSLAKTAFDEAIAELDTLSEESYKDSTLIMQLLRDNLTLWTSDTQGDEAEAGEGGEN
SUMO HTRF inh: inhibitors of human SUMOylation (UBC9) | hit rate 0.36% among 290,000 | HTRF SUMOylation assay, SAE1/SAE2 + UBC9, in vitro | P63279 | inhibition, % at 35 µM; in the data active = inhibition above about 50%, passing the limit was not always enough
Target sequence (P63279 whole entry, looked up): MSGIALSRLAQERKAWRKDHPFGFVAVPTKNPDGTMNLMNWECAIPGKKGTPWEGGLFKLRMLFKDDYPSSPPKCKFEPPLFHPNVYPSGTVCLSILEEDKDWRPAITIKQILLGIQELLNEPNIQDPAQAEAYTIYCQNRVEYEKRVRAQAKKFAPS
p97 inhibitor: human p97 ATPase inhibition. P55072. inhibition, % at 8 µM. recombinant p97 ATPase, Kinase-Glo ATP luminescence, 3 h. AID 1481. hit rate 0.42% among 220,000; in the data active = inhibition above about 15%;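 also: 0% = DMSO vehicle and 100% = wells lacking enzyme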
p47phox inh: inhibitors of human p47phox binding. p47phox/p22phox peptide binding, fluorescence polarization, 2 h. inhibition, % at 24.7 µM. hit rate 0.53% among 220,000. AID 1274;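 also: 0% = p47phox with labelled peptide and 100% = labelled peptide alone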
eIF4E-4G inh: inhibitors of eIF4E and eIF4G interaction in translation initiation | P63073+Q04637 | hit rate 0.37% among 220,000 | inhibition, % at 21.7 µM | TR-FRET eIF4E-eIF4GI(517-606) binding, 2 h;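 also: 0% = full FRET control wells and 100% = background wells lacking eIF4GI fragment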
TbMetRS inhib: Trypanosoma brucei MetRS inhibition. hit rate 0.4% among 360,000. purified T. brucei MetRS, ATP depletion, Kinase-Glo luminescence. inhibition, % at 11.9 µM;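 active = inhibition above a per-plate cutoff of the control wells' mean inhibition plus 3 SD, cut at about 5.5% in these data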;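 also: 0% = DMSO wells median and 100% = median of wells with control inhibitor compound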
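Dosing: 11.9 µM compound single dose, 0.9% DMSO; Assay system: purified T. brucei MetRS enzyme; Measured by: Kinase-Glo luciferase luminescence reporting remaining unconsumed ATP; Schedule: 15 min plus 2 h at 25 °C.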
* = called active by the depositor; nt = no result given; [ ] = another dose, or the depositor's remark. Shown are actives, neighbours in structure and some others; about 1.6% of the full set was active somewhere.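 The calls were made as follows, unless noted: active = inhibition above about 30% (limit read from the data); inactive = the rest.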

SMILES	14-3-3 Bad inh	SUMO HTRF inh	p97 inhibitor	p47phox inh	eIF4E-4G inh	TbMetRS inhib
CN(Cc1c(O)ccc2c1oc(=O)c1ccccc12)C1CCCCC1	87*	18	2	4	14	-1
Nc1ccc(O)c2c1C(=O)c1ccccc1C2=O	55	-34	-6	54*	31*[fluorescence artefact?]	0
COc1ccccc1NC(=O)C(=O)N/N=C/c1ccc([N+](=O)[O-])s1	84*	26	5	27	-4	0
O=C(Cn1sc2ccccc2c1=O)NC12CC3CC(CC(C3)C1)C2	44	6	5	-4	41*	0
COC(=O)c1ccc(C(=O)N2CCCC(C)(C(=O)NS(=O)(=O)C3CC3)C2)cc1 (centres undefined)	nt	nt	nt	nt	nt	0
COc1ccccc1Nc1nc2ccc(C)cc2n2cnnc12	nt	23	nt	nt	nt	0
Cc1ccc2nc(CCCc3nc4ccc(C)cc4[nH]3)[nH]c2c1	nt	-14	nt	nt	nt	1
O=C(O)C1CCN(C(=O)CSc2nnc3ccccn23)CC1	nt	nt	nt	nt	nt	0
Oc1ccc(/C=N/Nc2nn3cnnc3c3ccccc23)cc1	1	12	-15	-13	98*	-1
COc1ccc(NC(=O)c2ccc(-n3nc(C)cc3C)cc2)cc1OC	-9	6	-5	38*	3	0
CCOC(=O)C1=C(C)NC(=O)NC1c1c(C)nn(-c2ccccc2)c1Cl (centres undefined)	93*	-9	0	-10	3	0
COc1ccc(NC(=O)C(C)N=C2NS(=O)(=O)c3ccccc32)cc1S(N)(=O)=O (centres undefined)	nt	nt	nt	nt	nt	1
CS(=O)(=O)N1CCN(Cc2ccc(C(F)(F)F)cc2)CC1	81*	15	1	8	2	0
CCOC(=O)CSc1ncnc2c1cnn2-c1ccc(Cl)cc1	85*	0	4	-2	0	0
C/C(=N/NS(=O)(=O)c1ccc(Cl)cc1)c1cccc(NC(=O)c2ccc(Cl)cc2Cl)c1	-6	-31	-1	31*	-6	3
CC1(C(=O)NCc2ccccc2Br)CCN1C(=O)CCc1ccc(Cl)cc1Cl (centres undefined)	nt	nt	nt	nt	nt	0
CCOC(=O)[C@H]1[C@H]2COc3ccc(Br)cc3[C@@H]2N2C(=O)CN(Cc3ccc(F)cc3)C(=O)[C@@]12C	nt	nt	nt	nt	nt	0
COc1ccc(CC(C)N2CCN(c3cccc(C(F)(F)F)c3)CC2)cc1OC (centres undefined)	7	8	-7	-1	-5	-2
CO/N=C(\C(=O)O)c1csc(NN=C(C)C)n1	8	20	-4	-5	-1	0
Cc1ccccc1-n1c(SCC(=O)N/N=C/c2c(C)nn(-c3ccccc3)c2C)nc2ccccc2c1=O	89*	-11	1	-4	-1	-1
Cn1c(SCC(=O)NCc2ccc3c(c2)OCO3)nnc1-c1cccs1	-8	6	1	-6	-11	0
CC(C)(C)c1ccc(CCC2OCC(C[N+]3(C)CCOCC3)O2)cc1 (centres undefined)	-1	3	3	-11	91*	0
CC(C)(C)c1ccc(C(=O)N2CCNCC2)cc1	-4	15	-2	38*	3	-2
Nc1nnc(CC(=O)N/N=C/c2ccc(-c3cccc(C(=O)O)c3)o2)s1	5	8	9	-6	-4	0
O=C(CN1CCCC1)Nc1c2c(nc3ccccc13)N(Cc1ccccc1)CC2	84*	11	3	-18	0	0
SMILES	14-3-3 Bad inh	SUMO HTRF inh	p97 inhibitor	p47phox inh	eIF4E-4G inh	TbMetRS inhib
Cc1oc2c(c(C)cc3oc(=O)c(CC(=O)NCC(=O)NCC(=O)O)c(C)c32)c1C	nt	53*	nt	nt	nt	0
CCOC(=O)C1CCN(C(=O)c2ccc(CNS(=O)(=O)c3ccc(C)cc3)cc2)CC1	4	-5	1	33*	-2	-1
CCOC(=O)C(/C=C(\C#N)C(=O)OCC)=C(/N)N1CCN(c2c(C)cccc2C)CC1	-17	25	1	-3	15	0
CCCn1c(O)c(/C=C2\C=NN=C2c2ccccc2)sc1=S	-3	-40	4	-4	-1	0
CCN(C(=O)Cc1ccccc1OC)c1nnc(-c2ccncc2)s1	79*	-2	-1	0	-6	0
Cc1ccc(OCC(=O)O/N=C(\N)Cc2ccc([N+](=O)[O-])cc2)cc1C	5	-35	-4	-2	40*	0
C=CC[C@]12CCc3sccc3C1N(c1ccc(C(=O)OCC)cc1)C2=O (some centres undefined)	nt	nt	nt	nt	nt	0
COc1ccccc1Oc1c(C)oc2c(CN3CCN(C)CC3)c(O)ccc2c1=O	-2	52*	-1	-6	2	nt
COc1ccc(NC(=O)CC2C(=O)N(c3ccc(OC)cc3)C(=S)N2NC(=O)c2cccc(F)c2)cc1 (centres undefined)	0	12	6	-15	22	1
O=C1C2C3C=CC(C3)C2C(=O)N1CCCCN1C(=O)C2C3C=CC(C3)C2C1=O (centres undefined)	73*	5	5	-2	46*	0
CCOC(=O)c1cccc(-n2c(C)nc3ccccc3c2=O)c1	3	17	5	3	-3	-1
COc1cc(CN(C)CCc2ccccn2)cc(OC)c1OC	73*	1	8	1	8	-1
CCNC(=O)c1c(NC(=O)c2cc(-c3cc(C)ccc3O)n[nH]2)sc2c1CCCC2	45	9	3	52*	10	-1
O=C(Nc1ccc(F)cc1)C(c1cc2ccccc2o1)N1CCN(C(=O)c2ccco2)CC1 (centres undefined)	nt	nt	nt	nt	nt	0
CCn1nc([N+](=O)[O-])c(C(C#N)c2nc3ccccc3n2C)c(Cl)c1=O (centres undefined)	-11	5	5	0	12	0
COc1ccc2c(-c3ccccc3)cc(N3CCOCC3)nc2c1	86*[fluorescence artefact?]	-10	1	-9	18	0
Nc1ccc(S(=O)(=O)N2CCCc3ccccc32)cc1	-7	-11	-1	-1	62*	-1
CCOC(=O)N1CCN(C(=O)C2CCN(Cc3ccc(O)c(OCC)c3)CC2)CC1	0	-1	-1	2	2	0
COc1cc(C2/C(=C(/O)c3ccccc3)C(=O)C(=O)N2c2ccccn2)ccc1O (centres undefined)	-14	20	4	-1	82*	0
Fc1cccc(CSc2nc3ncccc3[nH]2)c1	15	-5	2	-14	10	0
COc1ccc(NC(=O)CSc2nnc(NC(=O)c3ccc(S(=O)(=O)N4CCOCC4)cc3)s2)cc1	0	1	-1	3	-6	0
COc1ccccc1NC(=O)Nc1ccnn1Cc1cccs1	-4	78*	2	6	1	0
Cc1nc(C(C)(C)O)n(-c2ccccc2)n1	-12	7	5	-4	92*[fluorescence artefact?]	0
O=C(NC1CCCCC1)C(c1ccc(F)cc1)N(CCc1ccccc1)C(=O)CN1C(=O)c2ccccc2S1(=O)=O (centres undefined)	6	19	2	31*	-3	0
